25 compounds from ChEMBL document CHEMBL1221309, “Synthesis of novel tetrahydroisoquinoline bronchodilators” (Bioorg Med Chem Lett, 2010) can be followed below.

The structures appear in SMILES notation. ≈ marks a conversion by molar mass, not a printed value.

The species entered for data set [1] is Homo sapiens. Nature of the data set: Bronchorelaxant activity in human small airways assessed as remaining contraction at 1 uM relative to LTD4. The class given is functional. The procedure, abridged:
(§1)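 Isolated human small airways (inner diameter <2.0 mm) were mounted in a previously described apparatus and contracted with LTD4. The test item was added, usually at 10 μM and also at 1 μM. %RC is the contraction remaining with the test item, expressed against the maximum LTD4-evoked contraction without it.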

The species named for data set [2] is Homo sapiens. Kind of data set: Bronchorelaxant activity in human small airways assessed as remaining contraction at 10 uM relative to LTD4. Format: functional. The procedure, abridged:
as §1

The species named for data set [3] is Homo sapiens. Kind of data set: Bronchorelaxant activity in human small airways assessed as remaining contraction at 10 uM relative to acetylcholine. The class given is functional. The procedure, abridged:
(§2)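 Isolated human small airways (inner diameter <2.0 mm) were contracted with acetylcholine, with histamine, or with a cocktail of LTD4, acetylcholine and histamine. Test item at 10 μM; relaxation of each induced contraction was recorded.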

Data set [4] is filed under the species Homo sapiens. Kind of data set: Bronchorelaxant activity in human small airways assessed as remaining contraction at 10 uM relative to acetylcholine and histamine combination. Format: functional. A digest of the protocol: as §2
Data set [5] can be described thus: Lipophilicity log D of the compound at pH 7.4. The following applies: buffer. The class given is physicochemical.
Data set [6] in a line: Aqueous solubility of the compound. Format: physicochemical.
For data set [7], the species on record is Homo sapiens. Kind of data set: Bronchorelaxant activity in human small airways assessed as remaining contraction. The class given is functional. A digest of the protocol:
as §1

Data set [8] is filed under the species Homo sapiens. Nature of the data set: Bronchorelaxant activity in human small airways assessed as remaining contraction at 10 uM relative to histamine. The class given is functional. A digest of the protocol: as §2

As for `N#Cc1ccc(CCCC(=O)N2CCc3c(Cl)c(O)c(O)c(Cl)c3C2)nc1`, the figures for the Activity in the data set listed under Homo sapiens [1] and in the data set listed under Homo sapiens [2] were 86% and 34%, respectively.
The matching figures for `O=C(CCCc1ccc(C(F)(F)F)cn1)N1CCc2c(Cl)c(O)c(O)c(Cl)c2C1`: 72% and 19%.
The matching figures for `O=C(CCCc1ncc(C(F)(F)F)cc1-c1ccccc1)N1CCc2c(Cl)c(O)c(O)c(Cl)c2C1`: 90% and 38%.
In the case of `O=C(/C=C/c1ccc(C(F)(F)F)nc1)N1CCc2c(c3c(c4c2CCO4)OCC3)C1`, in the data set listed under Homo sapiens [2], the Activity was determined as 91%.
Take `COc1ccc(CCCC(=O)N2CCc3c(Cl)c(O)c(O)c(Cl)c3C2)nc1`: the Activity was 96% in the data set filed under Homo sapiens [1] and 31% in the data set filed under Homo sapiens [2].
`O=C(CCCc1ccc([N+](=O)[O-])cn1)N1CCc2c(Cl)c(O)c(O)c(Cl)c2C1`: the Activity was found to be 74% in the data set filed under Homo sapiens [1] and 33% in the data set filed under Homo sapiens [2].
As for `O=C(CCc1ccc(C(F)(F)F)nc1)N1CCc2c(F)c(O)c(O)c(F)c2C1`, the Activity in the data set listed under Homo sapiens [2] stood at 85%.
The logD is lipophilicity at a set pH, counting ionised and neutral species. Broadly, the solubility is how much of the substance goes into solution per volume. The low end stands for a poorly soluble substance, the high end for a readily soluble substance. For the compound `C/C(=C\C(=O)N1CCc2c(Cl)c(O)c(O)c(Cl)c2C1)c1ccc(C(F)(F)F)nc1`, the Activity in the data set listed under Homo sapiens [3] stood at 93%; in the data set listed under Homo sapiens [4] it was 82%; in the data set listed under Homo sapiens [1], 74%; in the data set filed under Homo sapiens [8], 97%; in the data set filed under Homo sapiens [2], 7%. The compound also gave a logD in data set [5] of 3.5. Besides, in data set [6], the solubility amounted to 18 µM (≈ 8.05 µg/mL). Further, in the data set listed under Homo sapiens [7], the ED50 is 2270 nM.
As to `O=C(CCCc1ccc(Cl)cn1)N1CCc2c(Cl)c(O)c(O)c(Cl)c2C1`, the results for the Activity in the data set listed under Homo sapiens [1] and in the data set listed under Homo sapiens [2] were 85% and 15%, respectively.
With `Cc1c(O)c(O)c(C)c2c1CCN(C(=O)/C=C/c1ccc(C(F)(F)F)nc1)C2`, the Activity in the data set filed under Homo sapiens [2] came out at 75%.
Turning to `O=C(/C=C/c1cccnc1)N1CCc2c(Cl)c(O)c(O)c(Cl)c2C1`, the figures for the Activity in the data set listed under Homo sapiens [1] and in the data set listed under Homo sapiens [2] were 100% and 44%, respectively.
As for `O=C(/C=C/c1ccc(O)cc1)N1CCc2c(Cl)c(O)c(O)c(Cl)c2C1`, the Activity in the data set filed under Homo sapiens [2] turned out to be 32%.
As to `Cc1nc(C(F)(F)F)ccc1/C=C/C(=O)N1CCc2c(Cl)c(O)c(O)c(Cl)c2C1`, the Activity in the data set filed under Homo sapiens [1] was found to be 71%; in the data set filed under Homo sapiens [2] it was 9%.
The matching figures for `O=C(CCCc1ccc(C(F)(F)F)nc1)N1CCc2c(Cl)c(O)c(O)c(Cl)c2C1`: 93% and 26%.
The matching figures for `O=C(/C=C/c1ccccc1)N1CCc2c(Cl)c(O)c(O)c(Cl)c2C1`: 83% and 41%.
For the compound `O=C(CCc1ccc(C(F)(F)F)nc1)N1CCc2c(Cl)c(O)c(O)c(Cl)c2C1`, in the data set filed under Homo sapiens [2], the Activity amounted to 29%.
For the compound `CS(=O)(=O)c1ccc(CCCC(=O)N2CCc3c(Cl)c(O)c(O)c(Cl)c3C2)nc1`, the Activity in the data set listed under Homo sapiens [1] is 99%; in the data set listed under Homo sapiens [2], 72%.
For `O=C(CCCc1ccc(Cl)cc1)N1CCc2c(Cl)c(O)c(O)c(Cl)c2C1`, the Activity came to 80% in the data set listed under Homo sapiens [1] and 16% in the data set listed under Homo sapiens [2].
The matching figures for `O=C(CCCc1ccc(F)cn1)N1CCc2c(Cl)c(O)c(O)c(Cl)c2C1`: 89% and 25%.
Take `Cc1nc(C(F)(F)F)ncc1/C=C/C(=O)N1CCc2c(Cl)c(O)c(O)c(Cl)c2C1`: the figures for the Activity in the data set filed under Homo sapiens [1] and in the data set filed under Homo sapiens [2] were 88% and 18%, respectively.
`O=C(/C=C/c1ccc(C(F)(F)F)nc1)N1CCc2c(Cl)c(O)c(O)c(Cl)c2C1`: the Activity was found to be 87% in the data set filed under Homo sapiens [1] and 6% in the data set filed under Homo sapiens [2].
For `O=C(/C=C/c1ccc(F)cn1)N1CCc2c(Cl)c(O)c(O)c(Cl)c2C1`, the Activity in the data set listed under Homo sapiens [2] was 24%.
Turning to `Cc1cc(C(F)(F)F)cnc1CCCC(=O)N1CCc2c(Cl)c(O)c(O)c(Cl)c2C1`, the results for the Activity in the data set listed under Homo sapiens [1] and in the data set filed under Homo sapiens [2] were 67% and 7%, respectively.
`O=C(CCCc1ncc(C(F)(F)F)cc1C1CCCCC1)N1CCc2c(Cl)c(O)c(O)c(Cl)c2C1`: the Activity in the data set listed under Homo sapiens [2] came out at 77%.
Turning to `O=C(CCCc1ncc(C(F)(F)F)cc1Cl)N1CCc2c(Cl)c(O)c(O)c(Cl)c2C1`, the results for the Activity in the data set listed under Homo sapiens [1] and in the data set filed under Homo sapiens [2] were 61% and 5%, respectively.
